From ChEMBL document CHEMBL1129275, “Synthesis and in vitro and in vivo characteristics of an iodinated analogue of the beta-adrenoceptor antagonist carazolol” (J Med Chem, 1996)

How the values were obtained:
Details in all cases: in vivo
[1] = test system: Oryctolagus cuniculus; assay: Cerebral biodistribution pattern of [123I]- ligand was evaluated in thalamus of anesthetized rabbit after Intravenous injection of 50 uCi after 2 hr; type: ADME, organism-based
Summary of the method: (§1)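 Male New Zealand white rabbits (2.5–3.5 kg), anesthetized with xylazine 5 mg/kg plus ketamine 30 mg/kg im, given 50 µCi radioligand (specific activity >5000 Ci/mmol) iv via ear vein. Euthanized at set times by pentobarbital 200 mg/kg im, n = 3/time point. Organs removed and weighed, gamma-counted, decay/weight corrected; expressed as % ID x kg body weight/g tissue, mean ± SEM.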

[2] = test system: Oryctolagus cuniculus; assay: Biodistribution pattern of [123I]- ligand was evaluated in spleen of anesthetized rabbit after Intravenous injection of 50 uCi after 2 hr; type: ADME, organism-based; summary of the method: as §1
[3] = test system: Oryctolagus cuniculus; assay: Biodistribution pattern of [123I]- ligand was evaluated in left atrial muscle of anesthetized rabbit after Intravenous injection of 50 uCi after 2 hr; type: ADME, organism-based, Muscle tissue
Summary of the method: (§2)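 Male New Zealand white rabbits, 2.5–3.5 kg, anesthetized with 5 mg/kg xylazine plus 30 mg/kg ketamine im. Each received 50 uCi radioligand (specific activity > 5000 Ci/mmol) iv via ear vein. Animals were killed with 200 mg/kg pentobarbital im at the set time. Blood was drawn by intracardiac puncture and organs weighed. Gamma counting was decay-corrected, expressed as %ID x kg body weight/g tissue, mean ± SEM, n = 3/time point.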

[4] = test system: Oryctolagus cuniculus; assay: Biodistribution pattern of [123I]- ligand was evaluated in liver of anesthetized rabbit after Intravenous injection of 50 uCi after 2 hr; type: ADME, organism-based; summary of the method: as §2
[5] = test system: Oryctolagus cuniculus; assay: Biodistribution pattern of [123I]- ligand was evaluated in right ventricular muscle of anesthetized rabbit after Intravenous injection of 50 uCi after 2 hr; type: ADME, organism-based, Muscle tissue; summary of the method: as §1
[6] = test system: Oryctolagus cuniculus; assay: Biodistribution pattern of [123I]- ligand was evaluated in fat of anesthetized rabbit after Intravenous injection of 50 uCi after 2 hr; type: ADME, organism-based, Adipose tissue; summary of the method: as §2
[7] = test system: Oryctolagus cuniculus; assay: Cerebral biodistribution pattern of [123I]- ligand was evaluated in striatum of anesthetized rabbit after Intravenous injection of 50 uCi after 2 hr; type: ADME, organism-based; summary of the method: as §1
[8] = test system: Oryctolagus cuniculus; assay: […] biodistribution pattern of [123I]- ligand was evaluated in kidney of anesthetized rabbit after Intravenous injection of 50 uCi after 2 hr; type: ADME, organism-based; summary of the method: as §1
[9] = test system: Oryctolagus cuniculus; assay: Cerebral biodistribution pattern of [123I]- ligand was evaluated in pituitary gland of anesthetized rabbit after Intravenous injection of 50 uCi after 2 hr; type: ADME, organism-based; summary of the method: as §1
[10] = test system: Oryctolagus cuniculus; assay: Cerebral biodistribution pattern of [123I]- ligand was evaluated in cerebellum of anesthetized rabbit after Intravenous injection of 50 uCi after 2 hr; type: ADME, organism-based; summary of the method: as §1
[11] = test system: Oryctolagus cuniculus; assay: Biodistribution pattern of [123I]- ligand was evaluated in muscle of anesthetized rabbit after Intravenous injection of 50 uCi after 2 hr; type: ADME, organism-based, Muscle tissue; summary of the method: as §2
[12] = test system: Oryctolagus cuniculus; assay: Biodistribution pattern of [123I]- ligand was evaluated in blood of anesthetized rabbit after Intravenous injection of 50 uCi after 2 hr; type: ADME, organism-based; summary of the method: as §2
[13] = test system: Oryctolagus cuniculus; assay: Biodistribution pattern of [123I]- ligand was evaluated in left ventricular muscle of anesthetized rabbit after Intravenous injection of 50 uCi after 2 hr; type: ADME, organism-based, Muscle tissue; summary of the method: as §2
[14] = test system: Oryctolagus cuniculus; assay: Biodistribution pattern of [123I]- ligand was evaluated in intestine of anesthetized rabbit after Intravenous injection of 50 uCi after 2 hr; type: ADME, organism-based; summary of the method: as §2
[15] = test system: Oryctolagus cuniculus; assay: Biodistribution pattern of [123I]- ligand was evaluated in right atrial muscle of anesthetized rabbit after Intravenous injection of 50 uCi after 2 hr; type: ADME, organism-based, Muscle tissue; summary of the method: as §1
[16] = test system: Oryctolagus cuniculus; assay: Cerebral biodistribution pattern of [123I]- ligand was evaluated in frontal cortex of anesthetized rabbit after Intravenous injection of 50 uCi after 2 hr; type: ADME, organism-based; summary of the method: as §1
[17] = test system: Oryctolagus cuniculus; assay: Cerebral biodistribution pattern of [123I]- ligand was evaluated in hypothalamus of anesthetized rabbit after Intravenous injection of 50 uCi after 2 hr; type: ADME, organism-based; summary of the method: as §1
[18] = test system: Oryctolagus cuniculus; assay: Biodistribution pattern of [123I]- ligand was evaluated in lung of anesthetized rabbit after Intravenous injection of 50 uCi after 2 hr; type: ADME, organism-based; summary of the method: as §2

Structure (SMILES) | ID x kg of body weight/g of tissue [1] | ID x kg of body weight/g of tissue [2] | ID x kg of body weight/g of tissue [3] | ID x kg of body weight/g of tissue [4] | ID x kg of body weight/g of tissue [5] | ID x kg of body weight/g of tissue [6] | ID x kg of body weight/g of tissue [7] | ID x kg of body weight/g of tissue [8] | ID x kg of body weight/g of tissue [9] | ID x kg of body weight/g of tissue [10] | ID x kg of body weight/g of tissue [11] | ID x kg of body weight/g of tissue [12] | ID x kg of body weight/g of tissue [13] | ID x kg of body weight/g of tissue [14] | ID x kg of body weight/g of tissue [15] | ID x kg of body weight/g of tissue [16] | ID x kg of body weight/g of tissue [17] | ID x kg of body weight/g of tissue [18]
CC(C)NCC(O)COc1cccc2ccccc12 (stereo not given) [PROPRANOLOL] | 0.04% | 0.1% | < 0.07% | 0.1% | < 0.09% | 0.04% | < 0.04% | 0.1% | 0.06% | < 0.04% | < 0.03% | 0.01% | < 0.09% | 0.29% | < 0.07% | < 0.05% | 0.04% | –
CC(C)(C)NCC(O)COc1cccc2[nH]c(=O)[nH]c12 (stereo not given) [CGP-12177] | 0.06% | 0.12% | < 0.05% | 0.1% | < 0.08% | 0.04% | 0.08% | 0.09% | 0.07% | 0.17% | < 0.03% | 0.01% | < 0.08% | 0.46% | < 0.05% | 0.1% | 0.06% | < 0.8%
